In article PMC10092158 (The British Journal of Dermatology, 2022):
Entries after “also recorded” stand apart in the source; their conditions may differ.

Experiments:
Format in all cases: in vivo, human
[1] = system: participants with mild‐to‐moderate AD
Summary of the method: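 Adults and children with mild-to-moderate AD (IGA 2–3, 2–20% BSA, EASI 3–21) were randomized equally to eight arms for 6 weeks. QD arms were vehicle, 0·1% (1 mg g–1), 0·3%, 1·0% or 3·0% cream; BID arms were vehicle, 0·3% or 1%. Application was to all affected areas except hair-bearing scalp. Read-outs were POEM at weeks 1, 2 and 6 and weekly PP-NRS averages, analysed by ANCOVA or MMRM.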

[2] = system: participants with mild‐to‐moderate AD; experiment: Phase IIb study: safety and tolerability
Summary of the method: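 Safety data came from randomized participants treated for 6 weeks with vehicle or cream (QD 0·1–3·0%, or BID 0·3%/1%). Measures were treatment-emergent adverse events coded by System Organ Class, discontinuations due to TEAEs, vital signs, laboratory tests (haematology, creatine kinase, liver function) and ECGs. All were summarized descriptively.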

[3] = Phase IIb study: plasma concentrations of brepocitinib; settings: topical cream, all dose groups; lower limit of quantification 0·200 ng mL^–1
Summary of the method: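 Blood was drawn pre-dose at baseline and at weeks 1, 2, 3, 4 and 6, each at the same interval after application, during 6 weeks of topical cream given QD (0·1–3·0%) or BID (0·3%, 1%). Plasma brepocitinib was quantified against an LLOQ of 0·200 ng mL–1 and summarized as median concentration per dose group.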

## Cn1cc(Nc2nccc(N3C[C@H]4CC[C@@H](C3)N4C(=O)[C@@H]3CC3(F)F)n2)cn1 [brepocitinib]
[1]; 1% QD, 3% QD and 1% BID groups, week 1 and all subsequent time points
  Percentage change from baseline in EASI score compared with respective vehicle: significantly greater percentage changes from baseline in EASI score
[1]; 24 h after the first administration
  Onset of clinically relevant reductions in pruritus: as early as day 2
[1]; all brepocitinib groups
  Change from baseline in POEM at week 6 vs. vehicle: significantly different from vehicle
[2]; 0·1% QD (N = 37)
  Discontinued from study due to TEAE, participants: 2 (5·4) n (%)
  Nasopharyngitis (TEAE), participants: 2 (5·4) n (%)
  Severe TEAEs, participants: 0 n (%)
  TEAEs, all causalities, participants: 17 (45·9) n (%)
  Treatment‐emergent SAEs, participants: 0 n (%)
  Worsening of AD (TEAE), participants: 3 (8·1) n (%)
[2]; 0·1% QD and 0·3% QD groups, not deemed treatment‐related
  Cases of creatine kinase elevation (≥ 2–3× the upper limit of normal): one participant each
[2]; 0·3% BID (N = 36)
  Discontinued from study due to TEAE, participants: 1 (2·8) n (%)
  Nasopharyngitis (TEAE), participants: 2 (5·6) n (%)
  Severe TEAEs, participants: 1 (2·8) n (%)
  TEAEs, all causalities, participants: 9 (25·0) n (%)
  Treatment‐emergent SAEs, participants: 0 n (%)
  Worsening of AD (TEAE), participants: 0 n (%)
[2]; 0·3% QD (N = 36)
  Discontinued from study due to TEAE, participants: 1 (2·8) n (%)
  Nasopharyngitis (TEAE), participants: 2 (5·6) n (%)
  Severe TEAEs, participants: 0 n (%)
  TEAEs, all causalities, participants: 11 (30·6) n (%)
  Treatment‐emergent SAEs, participants: 0 n (%)
  Worsening of AD (TEAE), participants: 1 (2·8) n (%)
[2]; 1.0% QD (N = 37)
  Discontinued from study due to TEAE, participants: 2 (5·4) n (%)
  Nasopharyngitis (TEAE), participants: 3 (8·1) n (%)
  Severe TEAEs, participants: 0 n (%)
  TEAEs, all causalities, participants: 12 (32·4) n (%)
  Treatment‐emergent SAEs, participants: 0 n (%)
  Worsening of AD (TEAE), participants: 0 n (%)
[2]; 1·0% BID (N = 37)
  Discontinued from study due to TEAE, participants: 0 n (%)
  Nasopharyngitis (TEAE), participants: 2 (5·4) n (%)
  Severe TEAEs, participants: 0 n (%)
  TEAEs, all causalities, participants: 14 (37·8) n (%)
  Treatment‐emergent SAEs, participants: 0 n (%)
  Worsening of AD (TEAE), participants: 2 (5·4) n (%)
[2]; 3·0% QD (N = 36)
  Discontinued from study due to TEAE, participants: 2 (5·6) n (%)
  Nasopharyngitis (TEAE), participants: 4 (11·1) n (%)
  Severe TEAEs, participants: 0 n (%)
  TEAEs, all causalities, participants: 10 (27·8) n (%)
  Treatment‐emergent SAEs, participants: 0 n (%)
  Worsening of AD (TEAE), participants: 1 (2·8) n (%)
[2]; all brepocitinib groups together
  Discontinuations due to TEAEs in SOC skin and subcutaneous tissue disorders: 4 n
[2]; all groups
  Trends in haemoglobin, platelet, lymphocyte or neutrophil counts or creatine kinase levels: no clinically significant trends
[2]; all groups, 6 weeks treatment
  Serious AEs or deaths: no serious AEs or deaths; also recorded: no serious TEAEs or deaths
[3]
  Plasma brepocitinib concentrations: low and highly variable
